A word on the logP: it is the decadic logarithm of the partition coefficient of the neutral form, usually between octanol and water. Read a low logP as lower lipophilicity. For orientation: logD means lipophilicity at a set pH, counting ionised and neutral species. Low values mean a more hydrophilic compound, high ones a more lipophilic compound. The pKa is the pH at which an ionisable group is half protonated. Low readings indicate a stronger acid or weaker base, high ones a weaker acid or stronger base.

Data set [1] can be described thus: Lipophilicity, log P of the compound. The class given is physicochemical. The settings on record: octanol/water.
Data set [2] in a line: Inhibition of H+/K+ ATPase in hog gastric mucosa by competitive binding assay. Format: tissue-based, Sus scrofa. A digest of the protocol:
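Competitive binding assay using H+/K+-ATPase prepared from hog gastric mucosa; activity reported as −log IC50.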

Data set [3] can be described thus: Lipophilicity, log D at pH 7.4. Format: physicochemical. The settings on record: buffer.
Data set [4] in a line: Dissociation constant, pKa of the compound. The class given is physicochemical. In short, it runs like this:
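Potentiometric co-solvent titration in 0.15 mol/L KCl over pH 2.0–11.0 at 25 °C. Methanol co-solvent at varying proportions; 0.5 mol/L KOH and HCl as titrants. Aqueous pKa obtained by linear extrapolation to 0% co-solvent (Yasuda–Shedlovsky plot).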

Turning to `Cc1nc2c(N[C@H]3c4ccccc4C[C@@H]3O)cc(C(=O)N(C)C)cn2c1C`, the logP in data set [1] came to 2.85. In addition, in data set [2], the “Log IC50” value is -6.3. The same compound yielded a logD in data set [3] of 2.82. The compound also came in with a pKa in data set [4] of 6.24.
The matching figures for `COCCNC(=O)c1cc(N[C@H]2c3ccccc3C[C@@H]2O)c2nc(C)c(C)n2c1`: 3.43, -4.7, 3.41 and 6.01.
`COc1cccc2c1[C@H](Oc1cc(C(=O)N(C)C)cn3c(C)c(C)nc13)[C@@H](O)C2` registered a logP in data set [1] of 2.3. Further, the “Log IC50” value in data set [2] was -5.7. This compound gave a log distribution coefficient (logD) in data set [3] of 2.27. The compound also displayed a pKa in data set [4] of 6.27.
In turn, `CCc1cccc(C)c1CNc1cc(C(N)=O)cn2c(C)c(C)nc12` registered a logP in data set [1] of 4.95. Also, in data set [2], the “Log IC50” value is reported as -6.2. Besides, in data set [3], the logD was 4.93. Moreover, in data set [4], the pKa was found to be 6.1.
Taken in the same sequence, the figures for `Cc1nc2c(N[C@H]3c4ccccc4C[C@@H]3O)cc(C(N)=O)cn2c1C` were 3.11, -4.8, 3.09 and 5.97.
Taken in the same sequence, the figures for `CNC(=O)c1cc(N[C@H]2c3ccccc3C[C@@H]2O)c2nc(C)c(C)n2c1` were 3.4, -5.4, 3.39 and 5.97.
Taken in the same sequence, the figures for `Cc1cccc2c1[C@H](Oc1cc(C(=O)N(C)C)cn3c(C)c(C)nc13)[C@@H](O)C2` were 2.59, -6.9, 2.56 and 6.22.
As for `Cc1nc2c(O[C@H]3c4ccccc4C[C@@H]3O)cc(C(=O)N(C)C)cn2c1C`, in data set [1], the logP stood at 2.2. In data set [2], the “Log IC50” value is recorded as -5.7. The compound also displayed a logD in data set [3] of 2.16. Besides, in data set [4], the pKa was 6.21.

The values above are taken from ChEMBL document CHEMBL1149711, “Novel indanyl-substituted imidazo[1,2-a]pyridines as potent reversible inhibitors of the gastric H+/K+-ATPase” (Bioorg Med Chem Lett, 2007).
